From ChEMBL document CHEMBL1136928, “Novel orally bioavailable gamma-secretase inhibitors with excellent in vivo activity” (J Med Chem, 2009) come the findings set out here.

The nature of series [1]: Inhibition of gamma secretase assessed as amyloid beta42 production.
Series [2] can be described thus: Half life in rhesus monkey. It is filed as ADME, organism-based, Macaca mulatta. The conditions noted are these: in vivo.
Series [3] is described as follows: Inhibition of gamma secretase assessed as amyloid beta40 production.
Series [4] in a line: Bioavailability in rhesus monkey. The format is ADME, organism-based, Macaca mulatta. The conditions noted are these: in vivo.
A short description of series [5]: Bioavailability in dog. The conditions noted are these: in vivo. It is filed as ADME, organism-based, Canis lupus familiaris.
The subject of series [6] is Mus musculus. Nature of the series: Reduction in amyloid beta40 production in po dosed human betaAAP overexpressing YAC mouse forebrain after 4 hrs. The format is functional. The settings on record: Brain. The method, boiled down: (§1)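 APP-YAC transgenic mice overexpressing human βAPP; oral dosing as suspension in 0.5% methocel, 3 mg/kg (also 0.3 and 1 mg/kg for dose–response). Soluble Aβ(40) in forebrain measured 4 h post-dose; reduction expressed relative to vehicle-treated animals; ED50 from dose–response.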

The nature of series [7]: Bioavailability in rat. The format is ADME, organism-based. The settings on record: in vivo.
Series [8] concerns Mus musculus. Put plainly: Reduction in amyloid beta40 production in human betaAAP overexpressing YAC mouse forebrain at 3 mg/kg, po after 4 hrs relative to control. The format is functional. Also noted: scale not given: the % may be the effect or the level left. The method, boiled down:
as §1

In series [9] the target is Gamma-secretase. Nature of the series: Inhibition of gamma secretase in human SH-SY5Y cells by HTRF assay. The format is cell-based.
The nature of series [10]: Half life in rat. The format is ADME, organism-based. The settings on record: in vivo.
The nature of series [11]: Half life in dog. The settings on record: in vivo. The format is ADME, organism-based, Canis lupus familiaris.

Calls of active or inactive are those of the source. The calls are words filed in the database; no cut-off is given here.

For orientation: half-life means the time in which the quantity being followed falls by half. By bioavailability is commonly meant dose-corrected exposure relative to a reference, in per cent. As a reminder, the ED50 is the dose that gives a 50% effect, or the effect in half of the subjects. By IC50 is commonly meant the concentration that inhibits the measured activity by half. Turning to `Cn1nc(-c2ccc3c(c2)C[C@H]2CC[C@@H](C3)[C@]23CN(CC(F)(F)F)S(=O)(=O)N3)cc1-c1ccc(F)cc1`, the outcome in series [1] and in series [3] was Active. In addition, the results for the half-life in series [2], in [10] and in series [11] were 16 h, 2 h and above 10 h, respectively. The bioavailability in series [4] is 45%; in series [5], 42%; in [7], 35%. Besides, the ED50 in [6] stood at 1 mg/kg. In [8], this compound displayed an Activity of 84%. This compound gave an IC50 in series [9] of 0.06 nM.

Regarding `Cn1nc(-c2ccc3c(c2)C[C@H]2CC[C@@H](C3)[C@]23CN(CC(F)(F)F)S(=O)(=O)N3)cc1-c1ccc(F)c(F)c1`, it took 0.06 nM to reach half-maximal inhibition in series [9] (IC50).

In series [9], `O=S1(=O)N[C@@]2(CN1CC(F)(F)F)[C@@H]1CC[C@H]2Cc2ccc(-c3ncc(N4CCC(C(F)(F)F)CC4)s3)cc2C1` came in with an IC50 of 0.34 nM.

Regarding `O=S1(=O)N[C@@]2(CN1CC(F)(F)F)[C@@H]1CC[C@H]2Cc2ccc(-c3cn(-c4ccc(F)cc4)cn3)cc2C1`, the Activity in [8] stood at 66%. Moreover, in series [9], inhibition was half-maximal at 0.03 nM (IC50).

Compound `O=S1(=O)N[C@@]2(CN1CC(F)(F)F)[C@@H]1CC[C@H]2Cc2ccc(-c3cn(-c4ccc(Cl)cc4)cn3)cc2C1` returned an IC50 in [9] of 0.08 nM.

Consider `Cn1nc(-c2ccc(F)cc2)cc1-c1ccc2c(c1)CC1CCC(C2)C12CN(CC(F)(F)F)S(=O)(=O)N2` (racemic), for which the midpoint of inhibition in [9], the IC50, lay at 1.65 nM.

Turning to `Cn1nc(-c2ccc3c(c2)CC2CCC(C3)C23CN(CC(F)(F)F)S(=O)(=O)N3)cc1-c1ccccc1F` (racemic), 0.21 nM corresponded to half-maximal inhibition in series [9] (IC50).

In series [9], `O=S1(=O)N[C@@]2(CN1CC(F)(F)F)[C@@H]1CC[C@H]2Cc2ccc(-c3cn(-c4ccc(Cl)c(Cl)c4)cn3)cc2C1` came in with an IC50 of 0.42 nM.

The compound `O=S1(=O)N[C@@]2(CN1CC(F)(F)F)[C@@H]1CC[C@H]2Cc2ccc(-c3cn(-c4cccc(F)c4)cn3)cc2C1` yielded a 50% inhibitory concentration (IC50) in [9] of 0.82 nM.

Take `O=S1(=O)N[C@@]2(CN1CC(F)(F)F)[C@@H]1CC[C@H]2Cc2ccc(-c3cn(-c4ccc(F)cc4F)cn3)cc2C1`: the half-maximal inhibitory concentration (IC50) in series [9] was 0.06 nM.

For `O=S1(=O)N[C@@]2(CN1CC(F)(F)F)[C@@H]1CC[C@H]2Cc2ccc(-c3cn(-c4ccccc4F)cn3)cc2C1`, the IC50 in series [9] was determined as 0.17 nM.

Consider `O=S1(=O)N[C@@]2(CN1CC(F)(F)F)[C@@H]1CC[C@H]2Cc2ccc(/C=C/CN3CCC(C(F)(F)F)CC3)cc2C1`, for which it took a dose of 17 mg/kg to reach the 50% effect level in series [6] (ED50). This compound also returned a half-maximal inhibitory concentration (IC50) in [9] of 0.24 nM.

Turning to `Cn1nc(-c2ccc3c(c2)C[C@H]2CC[C@@H](C3)[C@]23CN(CC(F)(F)F)S(=O)(=O)N3)cc1-c1ccc(Cl)cc1`, half-maximal inhibition in series [9] (IC50) required 0.07 nM.

With `Cn1nc(-c2ccc3c(c2)C[C@H]2CC[C@@H](C3)[C@]23CN(CC(F)(F)F)S(=O)(=O)N3)cc1-c1cccc(F)c1` (racemic), the IC50 in series [9] is 0.46 nM.

In series [9], `Cn1nc(-c2ccc3c(c2)C[C@H]2CC[C@@H](C3)[C@]23CN(CC(F)(F)F)S(=O)(=O)N3)cc1-c1ccc(Cl)c(Cl)c1` registered a half-inhibitory concentration (IC50) of 0.41 nM.

`O=S1(=O)N[C@@]2(CN1CC(F)(F)F)[C@@H]1CC[C@H]2Cc2ccc(-c3cn(-c4ccc(F)c(F)c4)cn3)cc2C1`: in series [9], the IC50 was 0.12 nM.

`O=S1(=O)N[C@@]2(CN1CC(F)(F)F)[C@@H]1CC[C@H]2Cc2ccc(-c3ncn(-c4ccc(F)cc4)n3)cc2C1` came in with a 50% inhibitory concentration (IC50) in series [9] of 0.15 nM.

Compound `O=S1(=O)N[C@@]2(CN1CC(F)(F)F)[C@@H]1CC[C@H]2Cc2ccc(-c3ncc(-c4ccc(F)cc4)s3)cc2C1` showed an IC50 in series [9] of 0.42 nM.

Compound `Cn1nc(-c2ccc3c(c2)C[C@H]2CC[C@@H](C3)[C@]23CN(CC(F)(F)F)S(=O)(=O)N3)cc1-c1ccc(F)cc1F` gave an IC50 in [9] of 0.06 nM.
